# Shown are actives, neighbours in structure and some others; about 1.4% of the full set was active somewhere.
# HNF4A DNA FP – change in binding of human HNF4 alpha to DNA; activity change, % at 10 µM; AID 1224865; HNF4a-FITC DNA binding, fluorescence polarization, 1 h; 360,000 compounds, 0.3% hits; in the data active = activity change above about 30%, passing the limit was not always enough
# IDE inh – cellular human IDE inhibition; HEK cells, FAbetaB cleavage, fluorescence polarization; inhibition, % at 5.59 µM; 320,000 compounds, 0.41% hits; AID 434962;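 active = percent inhibition above the average of all tested compounds plus 3 SD, set per screening campaign, cut at about 16% in these data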;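 also: IDE supplied by intact live HEK cells; FP after avidin binding of uncleaved biotin substrate so inhibition keeps polarization high; 0% = DMSO wells and 100% = 60 µM reference IDE inhibitor Ii1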
# CSN deneddyl inh – CSN deneddylation inhibition; Purified CSN, SCF-Nedd8-OG deneddylation, fluorescence polarization; 360,000 compounds, 0.38% hits; Q92905; inhibition, % at 12.5 µM;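 active = pattern-corrected inhibition above about 35%, with an unprinted fluorescence ratio check between 0.5 and 1.5, limit read from the data, passing the limit was not always enough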;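 also: 0% = enzyme with substrate and 100% = substrate without enzyme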
#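 assay system = purified human Csn5 enzyme expressed in HEK293T cells | amount = 0.24 nM enzyme | buffer or medium = Tris/NaCl/DTT buffer, pH 7.5 | reagent = 10 nM SCFSkp2-Nedd8OG | compound = one concentration, 12.5 µM, 0.25% DMSO | times = 90 min reaction at room temperature | signal = FP | read-out basis = % inhibition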
# TPT1 inh – blocks Candida albicans tRNA 2'-phosphotransferase. 300,000 compounds, 0.81% hits. AID 1962. inhibition, % at 5 µM. recombinant caTPT1, FP RNA substrate dephosphorylation;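 active = inhibition above the mean of all tested compounds plus 3 SD, set per screening campaign, cut at about 24% in these data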;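 also: plate controls were DMSO alone for no effect and ferristatin control at 100 nM for full effect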
# IDE act – boosts human insulin-degrading enzyme activity in HEK cells; P14735; FAbeta-B cleavage, fluorescence polarization; 0% vehicle, 100% cell-free pure enzyme wells; activation, % at 5.96 µM; 340,000 compounds, 0.073% hits;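 active = activation above the mean of all tested compounds plus 3 SD, set per screening campaign, cut at about 17% in these data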
# caTPT1 confirm – TPT1 (C. albicans) inhibition, confirmation; shares compounds with TPT1 inh; recombinant caTPT1, fluorescence polarization, RNase T1 coupled; inhibition, % at 5 µM; 2,400 compounds, 74% hits; AID 2149;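 active = inhibition above the primary screen limit, the mean inhibition of all tested compounds plus 3 SD, cut at about 25% in these data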
# RNase T1 counter – RNase T1 inhibition in TPT1 counter-screen; shares compounds with TPT1 inh; RNase T1 cleavage, fluorescence polarization, 1536-well; inhibition, % at 5 µM; 2,400 compounds, 83% hits; AID 2153;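 active = inhibition above the solvent-only control well mean plus 3 SD, limit set per screening run, cut at about 23% in these data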;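 also: plate controls were DMSO wells with enzyme for no effect and wells without RNase T1 for full effect; inhibitors block cleavage so intact labeled substrate keeps polarization high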
# Starred values were filed as active, the others as inactive; x = no result shown.
SMILES,HNF4A DNA FP,IDE inh,CSN deneddyl inh,TPT1 inh,IDE act,caTPT1 confirm,RNase T1 counter
C=CCn1c(O)c(C=Nc2c(C)n(C)n(-c3ccccc3)c2=O)c(=O)[nH]c1=O,5,4,5,38*,1,18,24*
Cc1ccc(-[n+]2c(Cc3nn(-c4ccccc4)c(C)[n+]3-c3ccc(C)cc3)nn(-c3ccccc3)c2C)cc1,3,x,-3,x,x,x,x
O=C(OCc1ccccc1)N1CCC2CC1c1cc(N3Cc4ccccc4-n4nncc4C3)ccc12 (configuration not stated),-1,x,4,x,x,x,x
O=c1[nH]c(=O)n(CCc2ccc(F)cc2)c(O)c1C=NCCCn1ccnc1,11,3,11,39*,6,33*,44*
O=C1NC(=O)N(Cc2ccc(F)cc2)C(=O)/C1=C\c1ccoc1,60*,17*,149,163*,-35,67*,81*
CN(C)c1ccc(/C=C2/C(=O)NC(=O)N(CCc3ccc(F)cc3)C2=O)cc1,0,0,9,21,0,x,x
O=c1c2ccccc2nc(/C=C/c2ccccc2F)n1-c1ccccc1O,-2,3,3,0,3,x,x
CN1C(=O)/C(=C/c2ccc(Cl)s2)C(=O)NC1=S,3,4,10,8,-12,x,x
CCOC(=O)[C@]12Cc3cc(Cl)ccc3[C@H]1N(C1CCCCC1)C(=O)c1cc(OC)ccc12,-2,x,1,x,x,x,x
Cc1ccc(N2C(=O)NC(=O)/C(=C\C=C\c3ccco3)C2=O)cc1,9,14,34,43*,-18,34*,54*
CO[C@H]1C=CCCC=CC(=O)O[C@H]([C@H](C)C(=O)CCCC2CC(=O)NC(=O)C2)C(C)=C[C@@H](C)[C@@H]1O,-2,x,-4,x,x,x,x
CCOP(=O)(OCC)C(NC(=O)c1ccc(Cl)cc1)=C(Cl)Cl,-1,2,0,49*,0,0,5
CCOC(=O)c1c(N)n(CCCOC(=O)c2ccco2)c2nc3ccccc3nc12,3,3,7,1,5,x,x
O=C1Nc2cc(C(=O)N3CCC4(CC3)OCCO4)ccc2NC1CSCc1cccc(F)c1 (configuration not stated),x,4,x,61*,x,96*,101*
CCCCn1nnnc1C(c1ccnc2ccccc12)N1CCC2(CC1)C(=O)NCN2c1ccccc1 (configuration not stated),-1,x,1,x,x,x,x
Cc1ccc(CN2Cc3ccc(Br)cc3-n3nncc3C2)cc1,1,x,-2,x,x,x,x
CCn1c(O)c(C=Nc2cc(Cl)ccc2Cl)c(=O)n(CC)c1=O,5,5,-2,5,-5,x,x
C/C(=C\c1ccc(N(C)C)cc1)[N+](=O)[O-],1,3,-5,11,-10,x,x
O=C(O)Cn1cc(C=C2C(=O)NC(=O)NC2=O)c2ccccc21,1,-5,7,5,-1,x,x
CCCCCn1c(NC(=O)c2ccco2)c(C(=O)OCC)c2nc3ccccc3nc21,10,-4,30,36*,0,31*,43*
CCC(c1nnnn1-c1ccc(OC)cc1)N1CCC2(CC1)C(=O)NCN2c1ccccc1 (configuration not stated),-1,x,1,x,x,x,x
O=c1c2ccccc2nc(/C=C/c2ccccc2O)n1-c1ccccc1O,11,13,26,25*,-8,37*,48*
CN1CC2CN(Cc3ccccc3)S(=O)(=O)C2C1 (configuration not stated),1,x,-1,x,x,x,x
CCc1ccc(N2C(=O)NC(=O)/C(=C/c3ccsc3)C2=O)cc1,x,7,x,28*,x,17,24*
CCOc1ccc(N2C(=O)NC(=O)/C(=C\c3ccc(N4CCCCC4)o3)C2=O)cc1,181,10,138,138*,-21,149*,146*
SMILES,HNF4A DNA FP,IDE inh,CSN deneddyl inh,TPT1 inh,IDE act,caTPT1 confirm,RNase T1 counter
Cc1cc(N2CCCCC2)ccc1C=C1C(=O)N(C)C(=S)N(C)C1=O,4,10,7,17,3,x,x
CCOc1ccc(N2C(=O)/C(=C/c3ccc(C)o3)C(=O)NC2=S)cc1,21,1,27,32*,-2,47*,57*
CN(C)c1ccc(/C=C/[N+](=O)[O-])cc1,1,9,-1,51*,-18,73*,90*
Fc1cccc(-c2ccc3c(c2)CN(c2cccc(Cl)c2)Cc2cnnn2-3)c1,-2,x,25,x,x,x,x
CCOC(=O)c1cc2ccccc2n1C1CCN(Cc2ccccc2)CC1,3,x,4,x,x,x,x
Cc1ccc2c(c1)=NC(=O)/C(=C/c1c(O)[nH]c(=O)[nH]c1=O)C=2,-1,4,1,-2,0,x,x
Cn1c(O)c(/C=C/C=Nc2ccccc2)c(=O)n(C)c1=O,86*,7,56*,104*,-5,111*,118*
Cc1ccc2c(c1)Oc1ccccc1N=C2,1,x,4,x,x,x,x
CCN(CC)c1ccc(N=Cc2c(O)n(CCc3ccc(OC)c(OC)c3)c(=O)[nH]c2=O)cc1,12,0,-2,43*,5,80*,93*
Cc1ccc2c(C)c3ccc4ccccc4c3c[n+]2c1,-33,x,4,x,0,x,x
COc1cccc(C(c2nnnn2C2CCCCC2)N2CCC3(CC2)C(=O)NCN3c2ccccc2)c1OC (configuration not stated),-3,x,6,x,x,x,x
CN1C(=O)/C(=C\c2ccc(N3CCCCC3)o2)C(=O)NC1=S,182,9,172,113*,-14,142*,136*
CCN(CC)c1ccc(N=Cc2c(O)n(-c3cc(OC)ccc3OC)c(=O)[nH]c2=O)cc1,13,2,21,93*,-7,76*,88*
C#C[C@]1(O)CC[C@H]2[C@@H]3CCC4=Cc5nc6nc7ccccc7n6cc5C[C@]4(C)[C@H]3CC[C@@]21C,10,3,14,32*,-1,33*,44*
COc1cc(N2CCOCC2)ccc1/C=C1\C(=O)NC(=O)N(Cc2ccc3c(c2)OCO3)C1=O,-53,7,18,27*,3,46*,65*
O=C1NCN(c2ccccc2)C12CCN(C(c1cc3ccccc3o1)c1nnnn1Cc1ccccc1)CC2 (configuration not stated),1,x,2,x,x,x,x
COc1ccc(OC)c(N2C(=O)/C(=C/c3ccco3)C(=O)NC2=S)c1,x,2,x,68*,x,55*,27*
Cc1cccc(N2C(=O)/C(=C/c3ccc(CN(CCC#N)S(C)(=O)=O)o3)C(=O)NC2=S)c1,22,1,31,34*,4,21,29*

# Screens from PubChem BioAssay.
